SMILES strings stand for the structures. Active and inactive are the calls of the source.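 Rule for the calls: active = EC50 for reversing nicotinamide-shortened yeast lifespan at or below a set limit; inactive = EC50 above that limit.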

In the assay the test system is S. cerevisiae DeaD BB579, nicotinamide rescue growth, OD615 48 h. The assay is described as follows: BB579 yeast growth restoration under nicotinamide – S. cerevisiae, yeast lifespan extension project, dose response (AID 809). In outline: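 System – S. cerevisiae DeaD strain BB579 · Buffer or medium – CSMM-D glucose restrictive medium · Times – culture pre-incubation 4 h, then compound exposure 48 h, both 30 °C · Signal – OD615 absorbance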
In the case of `CN1C(=O)/C(=C/c2cccn2-c2ccc3ccccc3c2)C(=O)NC1=S`, the concentration giving a half-maximal response (EC50) (usually the concentration at which the effect is half-maximal) is 5.73 µM. For `O=C(c1cnn2c(C(F)F)cc(C3CC3)nc12)N1CCCC1` the value was > 10 µM (inactive). `CCCCC(=Nc1ccccc1OC)C1=C(O)CC(c2ccccc2)CC1=O` (configuration not stated): the EC50 is 4.5 µM. For `CN1C(=O)C(C(=O)Nc2ccccc2F)c2ccccc21` (configuration not stated), the EC50 is 9.71 µM.

With `CCNCCNC(=O)c1c(O)c2cccc3c2n(c1=O)CCC3`, the concentration for a half-maximal effect (EC50) was 6.32 µM.

Take `Cc1nn(-c2c(Cl)cc(Cl)cc2Cl)c(=O)c2ccccc12`: the EC50 is 6.34 µM.

On to `CC1CCCCN1C(=S)Nc1ccc2nc3n(c(=O)c2c1)CCCCC3` (configuration not stated), for which the EC50 was 8.72 µM. For `CN(C)CC(C(=O)c1ccccc1)c1ccccc1` (configuration not stated), the EC50 is 6.36 µM. For `CC(=O)Oc1c(C(=O)c2nnc(C)o2)c(=O)n(C)c2ccccc12` the value was > 10 µM (inactive); for `CN(Cc1c(O)ccc2c1oc(=O)c1ccccc12)C1CCCCC1`, > 10 µM (inactive); for `CC(C)C(C(=O)O)N1C(=O)/C(=C/c2cccn2C)SC1=S` (configuration not stated), 8.05 µM.

Consider `N#Cc1c(-c2ccccc2)c(-c2ccccc2)nn(CC(=O)NNC(=O)Nc2ccccc2)c1=O`, for which the EC50 was > 10 µM (inactive).

As to `COC(=O)c1cc(OC)c(OC)cc1NC(=S)Nc1cccc(C(C)=O)c1`, the EC50 is > 10 µM (inactive).

As to `Cc1ccc(N(C)C(=O)Oc2ccc(C(=O)c3ccc(Cl)cc3)cc2)cc1`, the EC50 was > 10 µM (inactive). For `Cc1ccc(C(C2=C(O)CC(C)(C)CC2=O)C2C(=O)CC(C)(C)CC2=O)o1` (configuration not stated) the value was 6.35 µM; for `CCCCC(=Nc1ccc(N)cc1)C1=C(O)C(C(=O)OC)C(C)(C)CC1=O` (configuration not stated), 5.51 µM. Regarding `CCCn1c(SCC(=O)c2ccc3c(c2)NC(=O)CO3)nc2ccccc21`, the EC50 was > 10 µM (inactive).

As to `CN(C)c1ccc(S(=O)(=O)c2ccc(Cl)cc2)cc1`, the EC50 was > 10 µM (inactive).

`COc1c(Br)cc(Br)cc1/C=N/n1c(C)nnc1C`: the EC50 was > 10 µM (inactive). With `O=C(NCc1ccco1)c1c(O)c2cccc3c2n(c1=O)CCC3`, the EC50 is 5.98 µM. On to `O=C(Oc1ccc([N+](=O)[O-])cc1)c1ccc2ccccc2n1`, for which the EC50 is > 10 µM (inactive). Turning to `Cc1ccnc(N=Cc2c(O)ccc3oc4c(c23)CCCC4)c1`, the EC50 was 8.47 µM. For `COCCn1c(SCC(=O)Nc2ccc(C)cc2)nc2c(oc3ccccc32)c1=O` the value was > 10 µM (inactive). For `O=[N+]([O-])c1cc2oc3c(c2c(C=NCc2ccncc2)c1O)CCCC3` the value was 1.2 µM; for `Cc1cc(C)nc(SCc2cc(=O)c(OC(=O)c3ccco3)co2)n1`, > 10 µM (inactive). For `O=C1C(=C(O)c2ccccc2)C(=O)c2ccccc21` the value was > 10 µM (inactive); for `CC1=CN2C(=N)/C(=C/c3ccc([N+](=O)[O-])o3)C(=O)N=C2S1`, 6.69 µM. Take `O=[N+]([O-])c1c(C(Cl)Cl)nn(-c2ccccc2)c1N1CCCC1`: the EC50 was 7.47 µM. Regarding `O=S(=O)(CCSc1ccccn1)c1nc2ccccc2s1`, the EC50 is 5.84 µM. Regarding `CCCCC(c1nnnn1CC1CCCO1)N1CCN(c2nc3ccccc3s2)CC1` (configuration not stated), the EC50 was > 10 µM (inactive).

For `CC(=O)Nc1ccc(C(=O)CSc2nnc(-c3ccc(O)cc3)n2CC2CCCO2)cc1` (configuration not stated), the EC50 is > 10 µM (inactive). For `CCCCCCC1C(C#N)=C(N)OC2=C1C(=O)CC(C)(C)C2` (configuration not stated), the EC50 is > 10 µM (inactive). For `CCN1CCCC1CNC(=O)COc1cc(=O)n(C)c2ccccc12` (configuration not stated) the value was > 10 µM (inactive); for `COC(=O)CC1=NN(c2ccccc2)C(=O)/C1=C\c1ccc(OC)cc1`, > 10 µM (inactive).

`CCCn1c(C)cc(C(=O)COc2ncnc3sccc23)c1C`: the EC50 is 5.05 µM. In the case of `O=c1cc(O)c2c(=O)n(-c3ccccc3)c3c(c2o1)CCCCC3`, the EC50 is 5.16 µM. For `O=C(CCc1ccccc1)NCCCN1CCOCC1` the value was > 10 µM (inactive); for `O=C(O)c1c[nH]c(=S)n1-c1ccc(F)cc1`, > 10 µM (inactive); for `CCOC(=O)C1C(=O)C(C(C)=O)C(=O)CC1CC(C)SCC` (configuration not stated), 2.06 µM. For `CCC1CCCCN1S(=O)(=O)c1ccc(S(=O)(=O)N(Cc2cccs2)C2CC2)cc1` (configuration not stated) the value was > 10 µM (inactive); for `O=C(CCC1CCCC1)c1c(O)c2ccccc2oc1=O`, > 10 µM (inactive).

Take `Cc1ccc(NC(=O)CN2CCN(CCN=CC3=C(O)CC(c4ccccc4)CC3=O)CC2)cc1` (configuration not stated): the EC50 is 9.58 µM. For `O=[N+]([O-])c1cc(S(=O)(=O)N2CCCCCC2)ccc1F` the value was 5.18 µM; for `O=C1CC(c2ccccc2)CC(O)=C1C=NCCN1CCOCC1` (configuration not stated), 6.42 µM; for `CCOc1ccc(OCC(=O)c2c(O)c3ccccc3oc2=O)cc1`, 3.4 µM. `CCCCSc1nc(O)c(C2OC(=O)c3c2ccc(OC)c3OC)c(=O)n1C` (configuration not stated): the EC50 is 5.79 µM. For `COc1ccccc1CN(Cc1nc2ccccc2c(=O)[nH]1)C(=O)Nc1cccc(C)c1` the value was > 10 µM (inactive); for `Cc1ccnc(-n2c(C)cc(/C=C3\C(=O)NC(=S)N(C)C3=O)c2C)c1`, > 10 µM (inactive). Regarding `O=C(N/N=C/c1ccc(F)cc1)c1c(O)c2ccccc2[nH]c1=O`, the EC50 is 2.22 µM. Take `CSc1ccc(S(=O)(=O)NCc2ccc(Cl)cc2Cl)cc1`: the EC50 was > 10 µM (inactive). With `CCN(CCO)C(=O)C12CCC(C)(C(=O)C1)C2(C)C` (configuration not stated), the EC50 was > 10 µM (inactive).

In the case of `CC(=O)Oc1oc(-c2ccccc2)nc1C=Nc1ccccc1`, the EC50 is 5.95 µM. For `COc1ccccc1C(=O)Oc1cc(N)n(S(=O)(=O)c2ccc(C)cc2)n1` the value was > 10 µM (inactive); for `Cc1cccc(N2C(=O)/C(=C\c3ccc(OC(F)F)cc3)c3ccccc3C2=O)c1`, > 10 µM (inactive). As to `Cc1ccc(-c2ccc(/C=C3\C(=O)ON=C3c3ccccc3)o2)c([N+](=O)[O-])c1`, the EC50 is 6.93 µM. Consider `Cc1cc(C)c(S(=O)(=O)c2ccccc2)c(OC(=O)c2cc(F)c(F)cc2Cl)n1`, for which the EC50 is 7.24 µM.

For `CNC(=O)/C(C#N)=C/c1c(F)cccc1Cl`, the EC50 is 7.85 µM. For `O=C(CSc1nc2ccccc2o1)c1cc2ccccc2oc1=O` the value was > 10 µM (inactive); for `O=c1c2ccccc2nc(-c2ccc(Cl)c(Cl)c2)n1O`, > 10 µM (inactive); for `CCOC(=O)CSC1=NC(=O)/C(=C/c2ccc(OC)cc2)S1`, 6.43 µM.

Regarding `C/C(=N\NC(=O)c1cccnc1)c1c(O)cc(C)oc1=O`, the EC50 was > 10 µM (inactive). For `COc1ccccc1C(=O)Oc1ccc2c(c1)O/C(=C\c1ccncc1)C2=O` the value was > 10 µM (inactive). For `O=c1c2ccccc2nc(-c2cccc(Cl)c2)n1O` the value was less than 0.078 µM. For `CS(=O)(=O)Oc1ccc(Br)cc1/C=C1/N=C(c2ccco2)OC1=O`, the EC50 is > 10 µM (inactive). For `COc1ccc(CN2CCN(C(=O)COc3cccc(C)c3)CC2)c(OC)c1` the value was > 10 µM (inactive). For `COCCN(CCOC)S(=O)(=O)c1ccc(C(=O)Nc2sc3c(c2C(N)=O)CCCCC3)cc1` the value was > 10 µM (inactive); for `COc1cc(/C=C/C(=O)C2C(=O)C=C(C)OC2=O)cc(OC)c1O` (configuration not stated), 6.69 µM.

The record behind these values is PubChem BioAssay AID809 (SRMLSC, 2007).
